# Experimental data of several laboratories.
# Compare with care: the assays were run in different laboratories.
# Cell line: NCI-H322M
# Read-out: cell growth or viability
Structure (SMILES),assay,conditions,endpoint,value
S=C([S][Au-][P+](CCCCCC[P+]([Au-][S]C(=S)n1cccn1)(c1ccccc1)c1ccccc1)(c1ccccc1)c1ccccc1)n1cccn1,SRB,,GI50,0.417 µM
O=C1NC(=NCc2cccs2)S/C1=C\c1ccc2ncccc2c1,,,IC50,> 10 µM
CCc1n(Cc2ccc3ccccc3n2)cc[n+]1Cc1ccc2ccccc2n1,SRB,,TGI,41.9 µM
COc1ccc(-c2ccc(-c3ccc(C(=N)N)nc3)s2)cc1,SRB,,GI50,1.59 µM
Cc1cc(C)n(C(=S)[S][Au][PH](CCCCCC[PH]([Au][S]C(=S)n2nc(C)cc2C)(c2ccccc2)c2ccccc2)(c2ccccc2)c2ccccc2)n1,SRB,,GI50,0.423 µM
COc1ccc(C(=O)/C=C/c2cc3c(cc2Br)OCO3)cc1S(N)(=O)=O,SRB,48 h,GI50,3.8 µM
COc1cc(-c2ccc(-c3ccc(C(=N)N)nc3)s2)cc(OC)c1OC,SRB,,GI50,3.23 µM
COc1ccc(C(=O)/C=C/c2cccnc2)cc1S(N)(=O)=O,SRB,48 h,GI50,12.3 µM
c1ccc2cc(Cn3cc[n+](Cc4ccc5ccccc5c4)c3)ccc2c1,SRB,,TGI,21.3 µM
O=C1NCCc2[nH]c(-c3ccncc3)cc21,,,IC50,> 10 µM
CCc1n(Cc2ccc3ccccc3n2)cc[n+]1Cc1ccc2ccccc2c1,SRB,,TGI,13.8 µM
COc1cccc(Oc2ccccc2NC(=O)CNC(=O)c2cccc3ccccc23)c1,SRB,48 h,GI50,1.29 µM
